Reference: ChEMBL document CHEMBL3616462, “Synthesis and antiviral activity of maleopimaric and quinopimaric acids' derivatives” (Bioorg Med Chem, 2015)

How the values were obtained:
[1] = Antiviral activity against Influenza A virus (A/California/07/2009(H1N1)) infected in MDCK cells; type: functional, cell-based
[2] = Cytotoxicity against Influenza A virus (A/Viet Nam/1203/2004(H5N1)) infected MDCK cells; type: cell-based, Canis lupus familiaris; settings: dog
[3] = Cytotoxicity against HPV11 infected PHK cells epithelial raft cultures by standard AACF screening assay; type: cell-based; settings: human
[4] = Cytotoxicity against SARS coronavirus Urbani infected African green monkey Vero 76 cells; type: cell-based; settings: chlorocebus sabaeus, Vero 76 cells infected with SARS coronavirus Urbani
[5] = Toxicity against human Huh7ET cells assessed as reduction in beta-actin RNA levels at 20 uM; type: cell-based, Huh-7; settings: values are per cent of control; for response, % of control at 20 µM: Huh7ET cells
In short: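 HCV RNA replicon assay in Huh7 ET cells. Compounds were added in triplicate at a single concentration of 20 µM. Cytotoxicity was read as β-actin RNA as % of control, alongside HCV RNA-derived luciferase activity. Interferon-α (2 IU/mL) was the positive control.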

[6] = system: human papillomavirus 11; experiment: Antiviral activity against HPV11 infected in PHK cells epithelial raft cultures by standard AACF screening assay; type: functional, organism-based; settings: human papillomavirus 11, PHK
[7] = Selectivity index, ratio of CC50 for Influenza B virus (B/Florida/4/2006) infected MDCK cells to EC50 for antiviral activity against Influenza B virus (B/Florida/4/2006) in MDCK cells; type: toxicity, cell-based; settings: dog; read-out: Ratio CC50/EC50
[8] = Cytotoxicity against Adenovirus Chicago 65089 infected human A549 cells; type: cell-based; settings: A549 cells infected with Adenovirus Chicago 65089
In short: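 Respiratory-virus panel screen on A-549 cells, with compounds supplied as DMSO solutions. CC50 is the cell inhibitory concentration at the 50% endpoint, in µM.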

[9] = Cytotoxicity against Influenza A virus (A/Brisbane/10/2007(H3N2)) infected MDCK cells; type: cell-based, Canis lupus familiaris; settings: dog
[10] = Selectivity index, ratio of CC50 for Influenza A virus (A/Brisbane/10/2007(H3N2)) infected MDCK cells to EC50 for antiviral activity against Influenza A virus (A/Brisbane/10/2007(H3N2)); type: toxicity, cell-based; settings: dog; read-out: Ratio CC50/EC50
[11] = Antiviral activity against Influenza A virus (A/Viet Nam/1203/2004(H5N1)) infected in MDCK cells; type: functional, cell-based
[12] = system: Hepatitis C virus; experiment: Antiviral activity against HCV infected in human Huh7ET cells assessed as reduction in HCV RNA-derived luciferase activity at 20 uM by luciferase reporter gene assay; type: functional, Hepacivirus hominis; settings: Huh-7
In short: (§1)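 HCV RNA replicon assay in Huh7 ET cells. Compounds were added in triplicate at a single concentration of 20 µM. Antiviral activity was read as HCV RNA-derived luciferase signal, expressed as % of control. Toxicity was read as β-actin RNA, % of control. SI = toxicity/antiviral activity. Interferon-α (2 IU/mL) was the positive control.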

[13] = Selectivity index, ratio of CC50 for Influenza A virus (A/Viet Nam/1203/2004(H5N1)) infected MDCK cells to EC50 for antiviral activity against Influenza A virus (A/Viet Nam/1203/2004(H5N1)) infected in MDCK cells; type: toxicity, cell-based; settings: dog; read-out: Ratio CC50/EC50
[14] = system: Influenza B virus; experiment: Antiviral activity against Influenza B virus (B/Florida/4/2006) in MDCK cells; type: functional, cell-based; settings: B/Florida/4/2006, MDCK
[15] = system: rhinovirus A2; experiment: Antiviral activity against human rhinovirus 2 infected in MDCK cells; type: functional, organism-based; settings: Rhinovirus A
[16] = Antiviral activity against SARS coronavirus Urbani infected in African green monkey Vero 76 cells; type: functional, cell-based; settings: Severe acute respiratory syndrome-related coronavirus
[17] = Selectivity index, ratio of CC50 for human rhinovirus 2 infected MDCK cells to EC50 for antiviral activity against human rhinovirus 2 infected in MDCK cells; type: toxicity, cell-based; settings: dog, MDCK cells infected with human rhinovirus 2; read-out: Ratio CC50/EC50
[18] = system: unidentified adenovirus; experiment: Antiviral activity against Adenovirus Chicago 65089 infected in human A549 cells; type: functional, organism-based; settings: Chicago 65089, A549
[19] = Antiviral activity against Influenza A virus (A/Brisbane/10/2007(H3N2)) infected in MDCK cells; type: functional, cell-based
[20] = Cytotoxicity against Influenza A virus (A/California/07/2009(H1N1)) infected MDCK cells; type: cell-based, Canis lupus familiaris; settings: dog
[21] = Selectivity index, ratio of toxicity against human Huh7ET cells assessed as reduction in beta-actin RNA levels at 20 uM to antiviral activity against HCV infected in human Huh7ET cells assessed as reduction in HCV RNA-derived luciferase activity at 20 uM by luciferase reporter gene assay; type: cell-based, Huh-7; settings: read-out: Selectivity Index; in short: as §1
[22] = Cytotoxicity against HBV infected human HepG2(2.2.15) cells; type: cell-based; settings: HBV infected HepG2(2.2.15) cells
In short: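 Toxicity was measured on confluent 2.2.15 cells alongside the primary anti-HBV assay. CC50 is given in µM.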

[23] = Cytotoxicity against Influenza B virus (B/Florida/4/2006) infected MDCK cells; type: cell-based, Canis lupus familiaris; settings: dog
[24] = Cytotoxicity against human rhinovirus 2 infected MDCK cells; type: cell-based, Canis lupus familiaris; settings: dog, MDCK cells infected with human rhinovirus 2
[25] = system: Hepatitis B virus; experiment: Antiviral activity against HBV infected in human HepG2(2.2.15) cells; type: functional, organism-based
In short: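 Primary anti-HBV screen in confluent 2.2.15 cells, run alongside a toxicity assay in the same cells. Compounds were supplied as DMSO solutions.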

[26] = Selectivity index, ratio of CC50 for Influenza A virus (A/California/07/2009(H1N1)) infected MDCK cells to EC50 for antiviral activity against Influenza A virus H1N1 (A/California/07/2009(H1N1)) infected in MDCK cells; type: toxicity, cell-based; settings: dog; read-out: Ratio CC50/EC50
[27] = Selectivity index, ratio of CC50 for ARS coronavirus Urbani infected African green monkey Vero 76 cells to EC50 for antiviral activity against ARS coronavirus Urbani infected in African green monkey Vero 76 cells; type: toxicity, cell-based; settings: Vero 76 cells infected with SARS coronavirus Urbani, read-out: Ratio CC50/EC50

Structure (SMILES) | EC50 [1] | CC50 [2] | CC50 [3] | CC50 [4] | response, % of control at 20 µM [5] | EC50 [6] | selectivity ratio [7] | CC50 [9] | selectivity ratio [10] | EC50 [11] | inhibition at 20 µM [12] | selectivity ratio [13] | EC50 [14] | EC50 [19] | CC50 [20] | selectivity ratio at 20 µM [21] | CC50 [22] | CC50 [23] | EC50 [25] | EC90 [25] | further results
COC(=O)[C@]1(C)CCC[C@]2(C)[C@H]3C[C@H]4C(C(C)C)=C[C@]3(CC[C@H]21)[C@@H]1/C(=N/O)CCC2(OCCO2)[C@@H]14 | > 2.9 µM | 3.3 µM | < 50 µM | 2.4 µM | 0.2% | > 50 µM | 1 | 3.3 µM | 1 | 3.2 µM | 97.9% | 1 | 3.2 µM | 3.2 µM | 2.9 µM | < 1 | 20 µM | 3.2 µM | > 10 µM | > 10 µM | CC50 [8]: 9.8 µM; EC50 [15]: 3.2 µM; EC50 [16]: > 2.4 µM; selectivity ratio [17]: 1; EC50 [18]: > 9.8 µM; CC50 [24]: 3.2 µM
COC(=O)[C@]1(C)CCC[C@]2(C)[C@H]3CC4C(C(C)C)=C[C@]3(CC[C@H]21)[C@@H]1NC(=O)CC[C@H](O)[C@H]41 | 32 µM | 28 µM | < 50 µM | 32 µM | 102% | < 50 µM | 1.5 | 28 µM |  | > 28 µM | 97.3% |  | 24 µM | > 28 µM | 33 µM | > 1 | 58 µM | 35 µM | > 10 µM | > 10 µM | CC50 [8]: 29 µM; selectivity ratio [26]: 1; EC50 [15]: > 28 µM; selectivity ratio [27]: 5.1; EC50 [16]: 6.3 µM; EC50 [18]: > 29 µM; CC50 [24]: 28 µM
COC(=O)[C@]1(C)CCC[C@]2(C)[C@H]3C[C@H]4C(C(C)C)=C[C@]3(CC[C@H]21)[C@H]1[C@@H]4[C@@H](OC(=O)CCC(=O)O)CC[C@@H]1OC(=O)CCC(=O)O |  | 3.2 µM | < 50 µM | 3.6 µM | 6.4% | > 50 µM | 1.1 |  |  | 3.2 µM | 96.6% | 1 | 3.1 µM |  |  | < 1 | 21 µM | 3.4 µM | > 10 µM | > 10 µM | CC50 [8]: 10 µM; EC50 [15]: 31 µM; selectivity ratio [27]: 1.1; EC50 [16]: 3.2 µM; selectivity ratio [17]: 1.1; EC50 [18]: > 10 µM; CC50 [24]: 33 µM
CC(C)C1=C[C@]23CC[C@@H]4[C@](C)(CCC[C@@]4(C)C(=O)O)[C@H]2C[C@H]1[C@H]1C(=O)OC(=O)[C@H]13 | 31 µM | 35 µM |  |  |  |  | 1.3 | 44 µM | 1.2 | 32 µM |  | 1.1 | 27 µM | 37 µM | 48 µM |  |  | 36 µM |  |  | selectivity ratio [26]: 1.5
COC(=O)[C@]1(C)CCC[C@]2(C)[C@H]3C[C@H]4C(=C(C)C)C5O[C@@]6(O)CCC(=O)[C@H]4[C@@H]6[C@@]53CC[C@H]21 |  |  |  |  |  |  |  |  |  |  | 68.4% |  |  |  |  | > 1 | 59 µM |  | > 10 µM | > 10 µM | response, % of control ([5]; huh-7, 20 µM): 151.2%
CC(C)C1=C[C@@]23CC[C@@H]4[C@](C)(CCC[C@@]4(C)C(=O)O)[C@H]2C[C@@H]1[C@H]1C(=O)CCC(=O)[C@H]13 |  |  |  |  | 88% |  | 4 | 36 µM | 1.1 |  | 0% |  | 8.6 µM | 32 µM |  | < 1 | 62 µM | 34 µM | > 10 µM | > 10 µM | 
COC(=O)[C@H](C)NC(=O)[C@]1(C)CCC[C@]2(C)[C@H]3C[C@H]4C(C(C)C)=C[C@]3(CC[C@H]21)[C@@H]1C(=O)OC(=O)[C@@H]14 | 32 µM | 33 µM |  |  |  |  | 1 | 33 µM | 1 | 32 µM |  | 1 | 32 µM | 32 µM | 34 µM |  |  | 33 µM |  |  | selectivity ratio [26]: 1.1
